This note sets out measurements from ChEMBL document CHEMBL1148286.

Assay [1] concerns the target Transthyretin (Homo sapiens) (UniProt P02766). In words: Ability to bind TTR selectively over all other proteins in human blood plasma (equiv bound). The assay is classed as cell-free. Summed up: (§1)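 Human blood plasma (1.0 mL) incubated with compound from 1.44 mM DMSO stock (final 10.8 µM) at 37 °C for 24 h with rocking. Pre-cleared with quenched sepharose, then TTR captured on anti-TTR antibody sepharose at 4 °C, washed with TSA/0.05% saponin and TSA. Eluted with 100 mM triethylamine pH 11.5. Ligand:TTR stoichiometry measured by reverse-phase HPLC (maximum 2 per tetramer).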

Assay [2] shares this target. In words: Transthyretin (TTR) amyloidogenesis inhibition activity by employing an acid-mediated (pH 4.4) WTTTR amyloid fibril formation assay, at 7.2 uM conc. Format: functional. An outline of the steps:
(§2)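 WT TTR (3.6 µM tetramer) in 10 mM phosphate, 100 mM KCl, 1 mM EDTA pH 7.6, preincubated 30 min at 25 °C with compound from DMSO stock. Acidified to pH 4.4 with acetate buffer, then held 72 h at 37 °C without agitation. Turbidity read at 350 and 400 nm after vortexing. Expressed as % of the no-inhibitor control; triplicate.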

Assay [3] shares this target. Briefly: Transthyretin (TTR) amyloidogenesis inhibition activity by employing an acid-mediated (pH 4.4) WTTTR amyloid fibril formation assay, at 3.6 uM conc. The assay is classed as functional. An outline of the steps:
as §2

Assay [4] shares this target. In words: Ability to bind TTR selectively over all other proteins in human blood plasma (equiv bound); None observed. Format: cell-free. An outline of the steps: as §1
For assay [5] the target is unchanged. In words: The first dissociation constant for binding to WT TTR determined by isothermal titration calorimetry (25 C, pH 8.0).
Assay [6] shares this target. Briefly: The second dissociation constant for binding to WT TTR determined by isothermal titration calorimetry (25 C, pH 8.0). (In general: In ITC the heat of successive injections is recorded.)

Take `O=C(O)c1ccc(-c2ccccc2)cc1`: the Plasma selectivity in assay [1] amounted to 0.08. Besides, the Fibril formation in assay [2] came out at 14.3%; in assay [3], 51.5%.

Molecule `Oc1cccc(-c2ccccc2F)c1` displayed a Fibril formation in assay [2] of 19.5%.

Turning to `O=Cc1cccc(-c2cc(F)cc(F)c2)c1`, the Fibril formation in assay [2] is 64.3%.

In the case of `O=Cc1ccccc1-c1cc(Cl)cc(Cl)c1`, the Plasma selectivity in assay [1] worked out at 1.96. Also, the Fibril formation in assay [2] worked out at 7.1%; in assay [3], 34.5%.

As for `Oc1cccc(-c2ccccc2)c1`, the Fibril formation in assay [2] came to 61.2%.

Molecule `O=C(O)c1ccc(-c2ccc(F)cc2)cc1` displayed a Fibril formation in assay [2] of 13.3%.

Regarding `O=C(O)c1cc(-c2ccc(F)cc2)ccc1O`, the Plasma selectivity in assay [1] turned out to be 0.09. For the same molecule, the Fibril formation is 2.6% in assay [2] and 38.7% in assay [3].

In turn, `COC(=O)c1cc(-c2ccc(F)cc2F)ccc1O` came in with a Fibril formation in assay [2] of 38.5%.

With `O=C(O)c1ccc(-c2ccc(F)cc2F)cc1`, the Plasma selectivity in assay [1] came to 0.2. In addition, the figures for the Fibril formation in assay [2] and in assay [3] were 2.6% and 32.6%, respectively.

Turning to `O=C(O)c1cccc(-c2ccc(F)cc2F)c1`, the Plasma selectivity entry in assay [4] was “None observed”. Moreover, the Fibril formation is 9.1% in assay [2] and 39.4% in assay [3].

As for `O=C(O)c1cccc(-c2ccccc2F)c1`, the Plasma selectivity result in assay [1] is given as “None observed”. Moreover, the results for the Fibril formation in assay [2] and in assay [3] were 9.8% and 39.4%, respectively.

Turning to `O=C(O)c1cc(-c2ccc(Cl)cc2Cl)ccc1O`, the Plasma selectivity in assay [1] worked out at 0.27. In addition, the values for the Fibril formation in assay [2] and in assay [3] were 3.6% and 29.9%, respectively.

`O=C(O)c1cccc(-c2c(F)cccc2F)c1`: the Plasma selectivity in assay [1] is 0.29. Besides, the values for the Fibril formation in assay [2] and in assay [3] were 6.7% and 35.1%, respectively.

Take `O=C(O)c1cccc(-c2cc(Cl)c(O)c(Cl)c2)c1`: the Plasma selectivity in assay [1] worked out at 0.12. Moreover, the Fibril formation in assay [2] was 4.4%; in assay [3] it was 25.5%.

The molecule `O=C(O)c1cccc(-c2ccc(F)cc2)c1` showed a Fibril formation in assay [2] of 15.7%.

As for `O=C(O)c1cccc(-c2cc(F)c(O)c(F)c2)c1`, in assay [1], the Plasma selectivity result is “None observed”. Also, the Fibril formation in assay [2] was 3.5%; in assay [3] it was 38.5%.

Molecule `OCc1cccc(-c2ccccc2)c1` returned a Fibril formation in assay [2] of 85.5%.

In assay [2], `Oc1ccc(-c2ccccc2F)cc1` showed a Fibril formation of 19.6%.

The molecule `O=C(O)c1ccc(-c2cc(F)cc(F)c2)cc1` displayed a Kd1 in assay [5] of 9 nM. In addition, the Kd2 in assay [6] was 1100 nM. In assay [1], the Plasma selectivity amounted to 1.27. The Fibril formation in assay [2] was determined as 3.7%; in assay [3] it was 35.7%.

`Oc1cccc(-c2ccc(F)cc2)c1` showed a Fibril formation in assay [2] of 46.3%.

Turning to `O=Cc1ccc(-c2ccccc2)cc1`, in assay [2], the Fibril formation amounted to 93.5%.

Regarding `O=C(O)c1ccccc1-c1cc(Cl)cc(Cl)c1`, the Fibril formation in assay [2] was 45.4%.

Regarding `Fc1cc(F)cc(-c2ccccc2)c1`, the Fibril formation in assay [2] turned out to be 100%.

With `O=C(O)c1cccc(-c2cc(F)cc(F)c2)c1`, the Plasma selectivity in assay [1] was found to be 0.23. Also, the Fibril formation in assay [2] amounted to 5.6%; in assay [3], 35.7%.

Take `Oc1ccc(-c2ccc(F)cc2)cc1`: the Fibril formation in assay [2] was 53.1%.

For `Oc1cccc(-c2cc(F)cc(F)c2)c1`, the Plasma selectivity in assay [1] stood at 0.18. The Fibril formation in assay [2] was 10.2%; in assay [3], 40.9%.

As for `O=C(O)c1ccc(-c2c(F)cccc2F)cc1`, the Kd2 in assay [6] was determined as 1300 nM. Moreover, the Fibril formation came to 4.5% in assay [2] and 28.5% in assay [3].

For the molecule `O=C(O)c1ccc(-c2cc(Cl)cc(Cl)c2)cc1`, the Plasma selectivity in assay [1] was 1.56. Besides, the Fibril formation in assay [2] turned out to be 4.9%; in assay [3], 41.2%.

On to `Fc1ccc(-c2ccccc2)c(F)c1`, for which the Fibril formation in assay [2] turned out to be 100%.

With `Oc1ccc(-c2ccc(F)cc2F)cc1`, in assay [2], the Fibril formation is 32.4%.

For `O=Cc1ccccc1-c1ccccc1`, in assay [2], the Fibril formation worked out at 72.5%.

As for `O=C(O)c1cc(-c2ccccc2F)ccc1O`, the Plasma selectivity in assay [1] is 0.07. The Fibril formation is 2.5% in assay [2] and 38.7% in assay [3].

Regarding `Clc1cc(Cl)cc(-c2ccccc2)c1`, in assay [2], the Fibril formation came out at 52.2%.

`O=Cc1ccc(-c2cc(F)cc(F)c2)cc1` displayed a Fibril formation in assay [2] of 69.6%.

On to `O=C(O)c1cc(-c2cc(F)cc(F)c2)ccc1O`, for which the Plasma selectivity result in assay [1] was “None observed”. Also, the figures for the Fibril formation in assay [2] and in assay [3] were 1% and 35.5%, respectively.

Consider `O=C(O)c1ccc(-c2ccccc2F)cc1`, for which the Plasma selectivity in assay [1] turned out to be 0.08. For the same molecule, the Fibril formation in assay [2] amounted to 4.8%; in assay [3], 32.4%.

On to `O=C(O)c1ccc(-c2cc(Cl)c(O)c(Cl)c2)cc1`, for which the Plasma selectivity in assay [1] was 0.26. Also, the Fibril formation came to 3.8% in assay [2] and 25.8% in assay [3].

On to `OCc1ccccc1-c1ccccc1`, for which, in assay [2], the Fibril formation was 81%.

Turning to `O=C(O)c1cc(-c2ccc(F)cc2F)ccc1O`, the Fibril formation in assay [2] was 3.4%; in assay [3], 37%.

Turning to `O=Cc1cccc(-c2cc(Cl)cc(Cl)c2)c1`, the Plasma selectivity in assay [1] came to 1.3. For the same molecule, the Fibril formation in assay [2] was 4.4%; in assay [3] it was 30.6%.

Take `OCc1ccccc1-c1cc(Cl)cc(Cl)c1`: the Plasma selectivity entry in assay [4] was “None observed”. In addition, the figures for the Fibril formation in assay [2] and in assay [3] were 7.7% and 33.6%, respectively.

Regarding `O=C(O)c1cccc(-c2cc(Cl)cc(Cl)c2)c1`, in assay [1], the Plasma selectivity amounted to 0.8. Further, the Fibril formation in assay [2] was found to be 3%; in assay [3], 32.7%.

The molecule `Oc1ccc(-c2cc(F)cc(F)c2)cc1` returned a Fibril formation in assay [2] of 16.4%.

Regarding `OCc1cccc(-c2cc(Cl)cc(Cl)c2)c1`, the Plasma selectivity in assay [1] turned out to be 0.89. Besides, the figures for the Fibril formation in assay [2] and in assay [3] were 3.3% and 30%, respectively.

Turning to `Fc1ccccc1-c1ccccc1`, in assay [2], the Fibril formation was 99.4%.

As to `OCc1ccc(-c2ccccc2)cc1`, the Fibril formation in assay [2] worked out at 100%.

In assay [2], `Fc1ccc(-c2ccccc2)cc1` had a Fibril formation of 100%.

Molecule `O=C(O)c1cccc(-c2ccccc2)c1` came in with a Fibril formation in assay [2] of 30.8%.

Regarding `Oc1cccc(-c2ccc(F)cc2F)c1`, in assay [2], the Fibril formation came to 31.5%.

In assay [2], `O=Cc1ccc(-c2cc(Cl)cc(Cl)c2)cc1` displayed a Fibril formation of 25.4%.

Regarding `COc1ccc(-c2ccc(F)cc2F)cc1C(=O)O`, the Fibril formation in assay [2] was 69.9%.

Consider `O=C(O)c1ccc(-c2cc(F)c(O)c(F)c2)cc1`, for which the Plasma selectivity in assay [1] worked out at 0.07. Moreover, the Fibril formation in assay [2] stood at 3.4%; in assay [3] it was 31.7%.

In the case of `OCc1ccc(-c2cc(Cl)cc(Cl)c2)cc1`, the Plasma selectivity in assay [1] was 0.54. Besides, the Fibril formation in assay [2] amounted to 5.9%; in assay [3], 38.9%.

Regarding `O=C(O)c1cc(-c2ccccc2)ccc1O`, the Plasma selectivity entry in assay [4] was “None observed”. Further, the Fibril formation came to 15.4% in assay [2] and 47.4% in assay [3].

As to `O=Cc1cccc(-c2ccccc2)c1`, the Fibril formation in assay [2] amounted to 35.4%.
